Reference: ChEMBL document CHEMBL1149056, “Bioactive annonaceous acetogenins from the bark of Xylopia aromatica” (J Nat Prod, 1994)
Values after ≈ are worked out from the molar mass of the structure shown.

Assays:
[1] = system: HT-29; test: Cytotoxicity against human HT-29 cells after 7 days; format: functional; settings: for EC50: Homo sapiens, HT-29, 168 h, read-out: ED50 (the source's name)
In short: (§1)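 Human solid tumor cell lines A-549 (lung carcinoma), MCF-7 (breast carcinoma) and HT-29 (colon adenocarcinoma) tested in seven-day cytotoxicity assays run at a cancer center cell culture laboratory, with adriamycin as positive control.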

[2] = system: A549; test: Cytotoxicity against human A549 cells after 7 days; format: functional; settings: for EC50: Homo sapiens, A549, 168 h, read-out: ED50 (the source's name); in short: as §1
[3] = system: MCF7; test: Cytotoxicity against human MCF7 cells after 7 days; format: functional; settings: for EC50: Homo sapiens, MCF7, 168 h, read-out: ED50 (the source's name); in short: as §1
[4] = Toxicity against brine shrimp larvae; format: organism-based; settings: artemia, in vivo

Structure (SMILES)	EC50 [1] [µg/mL]	EC50 [2] [µg/mL]	EC50 [3] [µg/mL]	ED50 [1]	LC50 [4] [µg/mL]	ED50 [2]	ED50 [3]
CCCCCCCCCCCC[C@H](O)[C@@H]1CC[C@@H]([C@@H](O)CCCCCCC(O)CCCCC[C@@H](O)CC2=C[C@H](C)OC2=O)O1 (some centres undefined) [ANNOMONTACIN]	0.00258 (≈ 0.00413 µM)	0.00772 (≈ 0.0124 µM)	0.165 (≈ 0.264 µM)	–	–	–	–
CCCCCCCCCCCC[C@@H](O)[C@H]1CC[C@H]([C@H](O)CCCC[C@H](O)CCCCC[C@@H](O)CC2=CC(C)OC2=O)O1 (some centres undefined) [ANNONACIN]	–	–	0.0024 (≈ 0.00402 µM)	<1 ×10⁻⁷ ug/ml	0.23 (≈ 0.385 µM)	<1 ×10⁻⁷ ug/ml	–
COc1cccc2c1C(=O)c1c(O)c3c(c(O)c1C2=O)C[C@@](O)(C(=O)CO)C[C@@H]3O[C@H]1C[C@H](N)[C@H](O)[C@H](C)O1 [DOXORUBICIN]	0.00279 (≈ 0.00513 µM)	0.0011 (≈ 0.00202 µM)	0.0228 (≈ 0.0419 µM)	–	–	–	–
CCCCCCCCCCCCCC[C@@H](O)[C@H](O)CC[C@H](O)[C@@H]1CC[C@@H](CCCCC[C@@H](O)CC2=C[C@H](C)OC2=O)O1 [GIGANTETROCIN A]	–	0.25 (≈ 0.419 µM)	0.63 (≈ 1.06 µM)	4.1 ×10⁻⁵ ug/ml	1.4 (≈ 2.35 µM)	–	–
CCCCCCCCCCCCCCC(O)C(O)CC[C@H](O)[C@H]1CC[C@H](CCCCC[C@@H](O)CC2=C[C@H](C)OC2=O)O1 (some centres undefined) [GIGANTETRONENIN]	0.0537 (≈ 0.09 µM)	0.0047 (≈ 0.00787 µM)	0.603 (≈ 1.01 µM)	–	–	–	–
CCCCCCCCCCCCCC[C@@H](O)[C@H]1CC[C@H]([C@H](O)CCCCC(O)CCCCC[C@@H](O)CC2=C[C@H](C)OC2=O)O1 (some centres undefined) [XYLOMATICIN]	0.304 (≈ 0.486 µM)	–	–	–	0.11 (≈ 0.176 µM)	1.54 ×10⁻⁴ ug/ml	1.47 ×10⁻⁶ ug/ml
CCCCCCCCCCCCCC[C@@H](O)[C@H]1CC[C@H]([C@H](O)CCCCCCC(O)CCC[C@@H](O)CC2=C[C@H](C)OC2=O)O1 (some centres undefined) [XYLOPIACIN]	0.111 (≈ 0.178 µM)	–	–	–	0.49 (≈ 0.784 µM)	1.36 ×10⁻⁶ ug/ml	1.39 ×10⁻⁷ ug/ml
CCCCCCCCCCCC[C@@H](O)[C@H]1CC[C@H]([C@H](O)CCCCCCC(O)CCC[C@@H](O)CC2=C[C@H](C)OC2=O)O1 (some centres undefined) [XYLOPIANIN]	6.63 (≈ 11.1 µM)	0.0426 (≈ 0.0714 µM)	18.5 (≈ 30.9 µM)	–	0.33 (≈ 0.553 µM)	–	–
